The conditions of series [1]: reference value, CD3OD; cited from earlier work.
Series [2] concerns A431 and A549 cancer cells. The series is classed as cell-based, human. The note with it: 520 nm, 75 J cm^–2, compared to the dark control; maximum. A digest of the protocol:
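Photo index is the ratio of dark EC50 to green-light EC50 (520 nm, 60 min, 75 J cm–2). Light was applied after 6 h or 24 h dark pre-incubation with test compound (37 °C, 7% CO2). EC50 is the concentration giving 50% viability loss versus untreated wells.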

Series [3] is described as follows: Singlet oxygen quantum yield by 1274 nm emission in CD3OD. The series is classed as physicochemical. The following applies: 450 nm excitation, under air, 298 K.
Series [4] is described as follows: Photosubstitution quantum yield under blue light. The series is classed as physicochemical. The note with it: blue light irradiation 450 nm, in water.
Series [5] has as its system A549 cells. Kind of series: Annexin V-FITC/propidium iodide flow cytometry. Type of series: cell-based, human. The note with it: A549, green light irradiation. Put shortly: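 A549 cells were treated with test compound (1.5 μM or 10 μM, by complex) for 6 h in the dark. They then received 1 h green light (520 nm, 75 J cm–2) followed by 24 h dark incubation, or were kept dark throughout (31 h). Annexin V-FITC (525 nm) and propidium iodide (670 nm) were read by flow cytometry. Quadrants: lower left live, lower right apoptotic, upper left necrotic, upper right secondary necrotic.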

In series [6] the test system is A549 cells. The series is described as follows: Cell fractionation and ruthenium uptake by ICP-MS. Type of series: cell-based, human. Put shortly: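 A549 cells were exposed to test compound for 6 h in the dark, then harvested. Cytosol, membrane, nuclei and cytoskeleton fractions were separated. Ruthenium in each fraction was quantified by ICP-MS.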
Series [7] concerns pUC19 plasmid DNA. The series is described as follows: Thermal. The series is classed as binding. The following applies: pUC19, phosphate buffer, 37 °C, 24 h, up to 5 : 1 BP : MC ratio.
The test system of series [8] is pUC19 plasmid DNA. The series is described as follows: Photoinduced binding to plasmid DNA, agarose gel. The following applies: pUC19, 50 : 1 BP : MC, λirr = 520 nm, 5–60 min. A digest of the protocol: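 pUC19 plasmid was mixed with test compound (50:1 BP:MC) and irradiated at 520 nm for 5, 15, 30, 45 or 60 min. Controls were dark and irradiated DNA alone and a dark 50:1 sample. Cisplatin was included as a reference. Agarose gel with lambda DNA marker; linear dimer, open circular and supercoiled forms were scored.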

A short description of series [9]: Dark stability in aqueous and DMSO solutions. The series is classed as physicochemical. Put shortly: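 Test compound solutions in D2O or DMSO were kept in the dark, with DMSO also held at –20 °C, and monitored over time. Chloride effect in aqueous solution was probed by adding NaCl up to 0.15 M.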
The subject of series [10] is A549 cells. Kind of series: Confocal microscopy of mitochondrial potential. The series is classed as cell-based, human. The following applies: A549, TMRE and DRAQ5 staining, green light 75 J cm^–2.
A further series in a line: Water solubility. Type of series: physicochemical.

As to `[Cl][Ru][Cl].c1ccc(-c2ccccn2)nc1.c1ccc(-c2ccccn2)nc1.c1ccc(-c2ccccn2)nc1` [[Ru(bpy)3]Cl2], in series [1], the “quantum yield of 1O2 generation (Φref)” value is on record as 73%.
In the case of [Ru(biqbpy)(dmso)Cl]Cl [[1]Cl], the “photo-indices (increase in cytotoxicity after green light vs dark)” value in series [2] was “up to 22”. Moreover, in series [3], the “quantum yield of 1O2 generation (Φ1O2)” value was found to be 1.3%. Moreover, in series [4], the “photosubstitution quantum yield (ΦPS)” value is listed as 0.3%. Besides, in the series with A549 cells [5], the “type of cell death (photocytotoxicity)” value is given as “apoptosis without any sign of necrosis”. Also, in the series on A549 cells [6] (A549, 6 h in the dark at EC50 concentration, cell fractionation), the “preference for the membrane fraction (intracellular distribution)” value is given as “strong”. Further, in the series with A549 cells [6] (A549, 6 h in the dark at concentration corresponding to the EC50 value, ICP-MS), the “total uptake (ruthenium)” value amounted to 16 ng/10^6 cells. The “dark thermal DNA binding” value in the series with pUC19 plasmid DNA [7] is listed as “negligible binding”. Moreover, the “photoinduced DNA binding” value with pUC19 plasmid DNA [8] was “significant retardation of the SC form”. Also, the “dark stability of DMSO solution” value in series [9] (DMSO, –20 °C) is “stable in the dark at –20 °C for at least six months”. Further, the “stability of Ru–S bond with dmso ligand” value in series [9] (aqueous or DMSO solutions, 298 K) is “remained stable”. In addition, in series [9] (upon dissolution in deionized water or D2O), the “hydrolysis of chloride ligand” value is “immediately hydrolysed”. The “effect of light irradiation on mitochondria and nuclear DNA” value in the series with A549 cells [10] is “diminished the mitochondrial membrane potential and induced chromosomal condensation”. In addition, the solubility in water entry in the series “Water solubility” is “water-soluble”.
Take `N.N.[Cl][Pt][Cl]` [Cisplatin, cis-diamineplatinum(II) dichloride, reference compound]: in the series on pUC19 plasmid DNA [7], the “dark thermal DNA binding” value is reported as “typical DNA binding results”.

The values are drawn from article PMC6018302 (Chemical Science, 2016).
